In ChEMBL document CHEMBL1148824, “Quinazolinone derivatives as orally available ghrelin receptor antagonists for the treatment of diabetes and obesity” (J Med Chem, 2007):
Values after ≈ are worked out from the molar mass of the structure shown.

Experiments:
[1] = molecular target: Ghrelin receptor (Ovis aries, UniProt Q8MHZ5); assay: Displacement of [125I]ghrelin from ovine recombinant GHSR1a expressed in HEK293F cells after 6 hrs by scintillation proximity assay; type: cell-based
[2] = Cmax in po dosed DIO C57BL/6 mouse after 5 hrs; type: ADME, organism-based; design: route oral; settings: in vivo
[3] = molecular target: Cytochrome P450 2D6 (Homo sapiens, UniProt P10635); assay: Inhibition of CYP2D6; type: ADME
Sequence of Cytochrome P450 2D6 (P10635 whole entry): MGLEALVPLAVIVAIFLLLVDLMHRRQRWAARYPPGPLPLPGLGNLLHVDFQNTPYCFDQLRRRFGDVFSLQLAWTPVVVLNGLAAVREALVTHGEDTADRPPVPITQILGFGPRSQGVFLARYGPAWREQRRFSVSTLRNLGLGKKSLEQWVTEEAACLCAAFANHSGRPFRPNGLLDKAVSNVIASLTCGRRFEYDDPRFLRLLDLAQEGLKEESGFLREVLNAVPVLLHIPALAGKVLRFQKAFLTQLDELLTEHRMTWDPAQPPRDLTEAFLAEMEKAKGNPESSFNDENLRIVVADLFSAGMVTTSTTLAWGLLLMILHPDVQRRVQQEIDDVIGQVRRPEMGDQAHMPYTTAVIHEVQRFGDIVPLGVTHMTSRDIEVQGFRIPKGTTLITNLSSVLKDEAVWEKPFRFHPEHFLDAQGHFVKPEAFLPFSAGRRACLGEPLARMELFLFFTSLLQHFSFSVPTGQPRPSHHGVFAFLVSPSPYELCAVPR

[4] = molecular target: T1, 5-hydroxytryptamine receptor 2C (Homo sapiens, UniProt P28335); assay: Displacement of […] from 5HT2c receptor
T1 sequence (P28335 whole entry): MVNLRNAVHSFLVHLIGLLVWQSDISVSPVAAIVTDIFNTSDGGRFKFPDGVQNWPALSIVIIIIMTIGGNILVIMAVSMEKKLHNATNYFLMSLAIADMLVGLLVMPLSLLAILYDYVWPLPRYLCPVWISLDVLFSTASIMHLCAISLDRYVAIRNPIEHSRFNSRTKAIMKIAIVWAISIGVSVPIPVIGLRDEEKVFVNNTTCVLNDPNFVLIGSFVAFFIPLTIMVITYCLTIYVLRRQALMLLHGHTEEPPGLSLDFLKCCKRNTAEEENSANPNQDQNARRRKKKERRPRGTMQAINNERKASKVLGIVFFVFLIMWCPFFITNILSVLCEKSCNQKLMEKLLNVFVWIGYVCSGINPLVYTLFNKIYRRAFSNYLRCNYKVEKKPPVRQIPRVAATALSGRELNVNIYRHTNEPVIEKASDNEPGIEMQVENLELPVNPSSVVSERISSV

[5] = Aqueous solubility at pH 7.2; type: physicochemical
[6] = tested on: Mus musculus; assay: Increase in food intake in DIO C57BL/6 mouse at 30 mg/kg, after 5 hrs relative to control; type: functional
[7] = Cmax in Wistar rat at 3 mg/kg, po; type: ADME, organism-based; design: dose 3 mg/kg, route oral; settings: in vivo
Procedure, shortened: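 Wistar rat pharmacokinetic screen; single oral dose of 3 mg/kg in PEG400/methanesulfonic acid (80:20) vehicle; plasma exposure measured.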

[8] = tested on: Rattus norvegicus; assay: Decrease in blood glucose level in DIO Wistar rat using at 10 mg/kg after 5 hrs by IPGTT test relative to control; type: functional; design: scale not given: the % may be the effect or the level left
[9] = tested on: Brain; assay: Drug level in po dosed DIO C57BL/6 mouse brain after 5 hrs relative to plasma concentration; type: ADME, organism-based
[10] = molecular target: T2, Growth hormone secretagogue receptor type 1 (Homo sapiens, UniProt Q92847); assay: Antagonist activity at human recombinant GHSR1a expressed in HEK293F cells by [35S]GTP-gamma-S binding assay; type: functional, cell-based
T2 sequence (Q92847 whole entry): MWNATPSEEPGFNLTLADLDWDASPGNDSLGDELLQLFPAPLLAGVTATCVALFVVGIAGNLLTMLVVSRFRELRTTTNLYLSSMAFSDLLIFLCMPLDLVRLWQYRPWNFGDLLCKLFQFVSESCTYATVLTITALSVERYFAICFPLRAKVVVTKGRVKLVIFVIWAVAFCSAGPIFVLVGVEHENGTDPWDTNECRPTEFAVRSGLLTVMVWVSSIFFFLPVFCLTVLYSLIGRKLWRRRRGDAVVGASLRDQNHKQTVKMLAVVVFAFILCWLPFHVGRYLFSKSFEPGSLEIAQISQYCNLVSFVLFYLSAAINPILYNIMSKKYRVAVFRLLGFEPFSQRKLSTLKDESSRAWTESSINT
Procedure, shortened: (§1)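 Functional read-out as GTPγS binding to membranes from HEK293F cells overexpressing recombinant GHS-R1a; values are the mean of at least two replicates.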

[11] = molecular target: T2, Growth hormone secretagogue receptor type 1; assay: Agonist activity at human recombinant GHSR1a expressed in HEK293F cells assessed as stimulation of [35S]GTP-gamma-S binding relative to ghrelin; type: functional, cell-based; procedure, shortened: as §1

Sequence of Ghrelin receptor (Q8MHZ5 whole entry): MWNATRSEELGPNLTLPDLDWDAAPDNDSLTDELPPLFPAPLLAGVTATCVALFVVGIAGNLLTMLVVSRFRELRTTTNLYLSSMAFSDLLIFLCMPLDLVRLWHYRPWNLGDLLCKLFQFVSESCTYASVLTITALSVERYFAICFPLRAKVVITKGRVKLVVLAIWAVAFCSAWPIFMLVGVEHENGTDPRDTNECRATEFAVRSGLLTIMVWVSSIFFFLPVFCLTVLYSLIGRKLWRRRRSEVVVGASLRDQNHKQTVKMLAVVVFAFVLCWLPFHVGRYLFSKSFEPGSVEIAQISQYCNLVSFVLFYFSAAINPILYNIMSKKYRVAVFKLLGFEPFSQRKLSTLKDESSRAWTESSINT

Row | Compound | Ki [1] [nM] | Cmax [7] [nM] | Kb [10] [nM] | E/Emax [11] [%] | further results
1 | Cc1ccccc1-c1nc2ccc(Oc3ccc(F)cc3)cc2c(=O)n1C[C@H]1CCCN(C(C)C)C1 (stereo in doubt; 36) | 0.86 | 90 | – | – | Cmax [2]: 3100 nM; IC50 [3]: 90 nM; Ki [4]: > 1000 nM; solubility [5]: 250 µM (≈ 121 µg/mL); Activity [6]: -7%; Activity [8]: -19%; Drug uptake [9]: 1%
2 | CCN1CCC[C@H](Cn2c(-c3ccccc3C)nc3ccc(-c4ccc(Cl)cc4)cc3c2=O)C1 | 1.7 | 120 | 2.8 | 0 | Cmax [2]: 2200 nM; IC50 [3]: 6100 nM; Ki [4]: 120 nM; solubility [5]: 80 µM (≈ 37.8 µg/mL); Activity [6]: -17%; Activity [8]: -13%; Drug uptake [9]: 22%
3 | Cc1ccccc1-c1nc2ccc(-c3ccc(Cl)cc3)cc2c(=O)n1CC1CCCN(C2CCC2)C1 (configuration not stated) | 2.5 | 220 | 2.7 | -20 | –
4 | CCN1CCC[C@H](Cn2c(-c3ccccc3C)nc3ccc(OC(F)(F)F)cc3c2=O)C1 | 16 | – | – | – | –
5 | CCN1CCC[C@@H](Cn2c(-c3ccccc3C)nc3ccc(OC(F)(F)F)cc3c2=O)C1 | 95 | – | – | – | –
6 | Cc1ccccc1-c1nc2ccc(Oc3ccc(F)cc3)cc2c(=O)n1CC1CCCNC1 (configuration not stated) | 0.9 | 40 | – | 92 | EC50 [11]: 6.5 nM
7 | Cc1ccccc1-c1nc2ccccc2c(=O)n1CC1CCCN(C(C)C)C1 (configuration not stated) | 1200 | – | – | – | –
8 | CC(C)c1nc2ccc(-c3ccc(Cl)cc3)cc2c(=O)n1C[C@H]1CCCN(C(C)C)C1 | 45 | 290 | 77 | 0 | IC50 [3]: 6300 nM; Ki [4]: > 1000 nM; solubility [5]: 60 µM (≈ 26.3 µg/mL)
9 | CCN1CCC=C(Cn2c(-c3ccccc3C)nc3ccc(-c4ccc(Cl)cc4)cc3c2=O)C1 | 26 | 30 | 36 | -18 | –
10 | CC(C)c1nc2ccc(-c3ccccc3Cl)cc2c(=O)n1C[C@H]1CCCN(C(C)C)C1 | 127 | – | – | – | –
11 | CC(C)N1CCC[C@H](Cn2cnc3ccc(-c4ccc(Cl)cc4)cc3c2=O)C1 | 440 | 200 | – | – | IC50 [3]: 200 nM; Ki [4]: > 1000 nM
12 | CCN1CCC[C@@H](Cn2c(-c3ccc(C(F)(F)F)cc3)nc3ccc(-c4ccc(Cl)cc4)cc3c2=O)C1 | 240 | – | – | – | –
13 | Cc1ccccc1-c1nc2ccc(-c3ccc(Cl)cc3)cc2c(=O)n1CC1CCCN(CC(F)(F)F)C1 (configuration not stated) | 2000 | 170 | – | – | –
14 | Cc1ccccc1-c1nc2ccc(Oc3ccc(F)cc3)cc2c(=O)n1C[C@@H]1CCCN(C(C)C)C1 | 47 | – | – | – | –
15 | CCN1CCC[C@@H](Cn2c(-c3ccccc3C)nc3ccc(-c4ccc(Cl)cc4)cc3c2=O)C1 | 71 | – | 250 | 10 | –
16 | CC(C)c1nc2ccc(-c3ccccc3Cl)cc2c(=O)n1C[C@@H]1CCCN(C(C)C)C1 | 1800 | – | – | – | –
17 | CCN1CCC[C@@H](Cn2c(C(C)C)nc3ccc(-c4ccc(F)cc4)cc3c2=O)C1 | 5700 | – | – | – | –
18 | COCCN1CCCC(Cn2c(-c3ccccc3C)nc3ccc(-c4ccc(Cl)cc4)cc3c2=O)C1 (configuration not stated) | 4 | 140 | 6.4 | -20 | –
19 | CCN1CCC[C@H](Cn2c(C(C)C)nc3ccc(-c4ccc(F)cc4)cc3c2=O)C1 | 40 | – | – | – | –
20 | CCN1CCC[C@H](Cn2c(-c3ccc(C(F)(F)F)cc3)nc3ccc(-c4ccc(Cl)cc4)cc3c2=O)C1 | 16 | – | – | – | –
